PMC4267758 (Journal of molecular biology, 2014)
“Also recorded” adds a separate entry of the source. Read-outs that look alike come from different tables or passages of the source. Where no end group is shown, it is not given here. The star is where a group is joined. MTSL = methane thiosulphonate spin label, CC1(C)C=C(CS*)C(C)(C)N1[O]

Legend:
Pyk2-FAT [1] = assay: H/D exchange NMR of Pyk2-FAT complexes; design: species or system human; details: H/D exchange in D2O, fast 15N-HSQC, up to 10 h
Procedure, shortened: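 15N-labelled Pyk2-FAT complexes (400–500 μM, 20 mM MES pH 6.2) were lyophilized and rehydrated in D2O. FAST 1H-15N HSQC spectra were recorded at intervals up to 10 h at 305 K. HSQC spectra in H2O before and after exchange checked structural integrity.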

FAK-FAT = details: ref [39] (b5), [39], [40]; cited from earlier work
Pyk2-FAT [2] = assay: Reverse NMR titration: unlabeled Pyk2-FAT added to 15N-labeled paxillin ligand; format: binding, human; details: 1H-15N HSQC/TROSY, ratios up to 1:2, 20 mM MES, pH 6.2
Procedure, shortened: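 Unlabelled Pyk2-FAT was titrated into a 15N-labelled ligand in 20 mM MES pH 6.2, with 15N-1H HSQC spectra at 600/800 MHz and 305 K. Ligands were an expressed chicken paxillin 139–163 peptide or His-tagged chicken paxillin 133–290. […] Ratios were 1:0.2–1:2.0.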

Pyk2-FAT [3] = assay: Co-crystal structure with Pyk2-FAT; format: binding, human; details: PDB 4R32, 3.5 Å, one at H1/H4, one at H2/H3
Pyk2-FAT [4] = assay: Isothermal titration calorimetry; format: binding, human
Procedure, shortened: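 Human Pyk2 FAT domain (residues 871–1005) with an N-terminal His6 tag, expressed in E. coli BL21(DE3) and purified by Ni-affinity then gel filtration. The cell held 10 μM protein in 20 mM MES, pH 6.2. The syringe held chicken paxillin LD-motif peptides (100 μM) or the His-tagged paxillin 133–290 fragment (50 μM). Solutions degassed; 2 μl injections, 120 s apart, at 25°C. Ligand-into-buffer heats subtracted. Fits used one-site or two-site sequential models. Run in duplicate.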

Pyk2-FAT [5] = assay: NMR titration / chemical shift perturbation of 15N-labeled Pyk2-FAT; format: binding, human; details: 15N-HSQC/TROSY titration, Pyk2-FAT:ligand 1:0.2 to 1:2, 20 mM MES, pH 6.2, 305K
Procedure, shortened: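 15N-labeled Pyk2-FAT (400–500 μM in 20 mM MES, pH 6.2) titrated at 305 K with chicken LD peptides at protein:peptide ratios of 1:0.2 to 1:2. Peptide stocks were in dialysis buffer, pH readjusted to 6.2. 15N-HSQC spectra recorded at 600/800 MHz. Weighted shift Δav = [(ΔH² + (ΔN/5)²)/2]^1/2. For PRE, MTSL-labeled peptides were added at 1:0.2 and Iox/Ired taken after ascorbate reduction.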

Pyk2-FAT [6] = assay: Sedimentation equilibrium AUC; format: binding, human; details: AUC-SE; for Kd: two site hetero-association model (A+B+B↔ABB), 1:2 Pyk2-FAT to peptide, 20 mM MES, pH 6.2, 4 °C, Monte Carlo error, 500 iterations, confidence level 0.68
Procedure, shortened: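 Sedimentation equilibrium at 4 °C in 20 mM MES, 50 mM NaCl, pH 6.2. Rotor speeds 18.4, 26.9 and 46k rpm, equilibrium reached at 30, 26 and 18 h. Loading 35–96 μM. Absorbance read at 280 and 230 nm, 0.001 cm radial steps, 20 replicates per point. Global least-squares fit across speeds to the A+B+B↔ABB model.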

Pyk2-FAT [7] = assay: Steady-state 1H-15N heteronuclear NOE; design: species or system human; details: 600 MHz, 305 K; relative to free Pyk2-FAT, loop regions
Procedure, shortened: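 Steady-state 1H-15N heteronuclear NOE was measured at 600 MHz, 305 K on 15N-labelled Pyk2-FAT, free and bound to LD-motif peptide. Protein was at 400–500 μM in 20 mM MES pH 6.2. NOE values were taken as peak-intensity ratios of 1H-saturated to unsaturated spectra.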

[8] = system: FAT-like domain from G-protein-coupled receptor kinase-interacting protein 1 (GIT1); details: ref [41]; cited from earlier work
Pyk2-FAT [9] = assay: Paramagnetic relaxation enhancement; format: binding, human; details: PRE, MTSL-labeled peptide, Pyk2-FAT:peptide 1:0.2, 20 mM MES, pH 6.2
Procedure, shortened: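 Single-cysteine peptide variants in 20 mM phosphate pH 7.2 were reacted with fivefold molar excess MTSL for 8 h at room temperature. They were HPLC-repurified, lyophilized and redissolved in 20 mM MES pH 6.2, then added to uniformly 15N-labelled Pyk2-FAT. The reduced reference used fivefold molar excess ascorbic acid for 1 h. Per-residue Iox/Ired peak-intensity ratios were computed, excluding prolines and overlapped peaks.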

[10] = target: Pyk2 focal adhesion-targeting (Pyk2-FAT) domain (human, UniProt Q14289 871-1005); assay: NMR paramagnetic relaxation enhancement

What does the source list for “LD2: paxillin derived peptide LD2 (chicken paxillin; residues 139–163), chemically synthesized (GSNLSELDRLLLELNAVQHNPPSGF)”?
amide H/D exchange protection of Pyk2-FAT in complex (Pyk2-FAT [1]): residues from H2/H3 and H1/H4 were protected even after 10 hrs; preferred binding site on FAK-FAT (FAK-FAT): specifically recognizes the H1/H4 site of FAK-FAT; also recorded: preferentially binds to the helices H1 and H4 interface (H1/H4) site; effect of unlabeled Pyk2-FAT on resonances of 15N-labeled ligand (Pyk2-FAT [2]): most of the LD2 resonances were broadened beyond detection; peptide molecules bound per Pyk2-FAT in crystal (Pyk2-FAT [3]): two LD2 peptides bind to one molecule of Pyk2-FAT; relative binding at H1/H4 and H2/H3 sites of Pyk2-FAT (Pyk2-FAT [4]; discussion statement, H1/H4 versus H2/H3): binds to both H1/H4 and H2/H3 sites of Pyk2-FAT equally well; affinity preference for H2/H3 site over H1/H4 site of Pyk2-FAT (Pyk2-FAT [4]; from ITC and AUC studies): 5 fold; binding sites / site preference on Pyk2-FAT by NMR (Pyk2-FAT [5]): H2/H3 is the stronger binding site; global free energy difference between first and second sites (ΔGAB and ΔGABB) (Pyk2-FAT [6]; 1:2 stoichiometry, two-site hetero-association model): -0.76 kcal/mol; Delta G, single site (1:1) (Pyk2-FAT [6]; single site hetero-association model, T = 277.149994K, RT = 0.551kcal/mol): -7.61 kcal/mol; Delta G, first binding site (1:2) (Pyk2-FAT [6]; two site hetero-association model, first site, T = 277.149994K, RT = 0.551kcal/mol): -7.45 kcal/mol; Delta G, second binding site (both occupied) (Pyk2-FAT [6]; two site hetero-association model, second site, T = 277.149994K, RT = 0.551kcal/mol): -6.69 kcal/mol; Kd (Pyk2-FAT [6]; read-out: KAB (first site), 1:2 stoichiometry): 1.32 ± 0.02 µM; Kd (Pyk2-FAT [6]; read-out: KABB (second site), 1:2 stoichiometry): 5.3 ± 0.12 µM; steady-state 1H-15N NOE of Pyk2-FAT amides upon ligand binding (Pyk2-FAT [7]): significantly increased relative to free Pyk2-FAT; binding site on GIT1 FAT-like domain [8]: located exclusively at the H1/H4 surface

Which “H2/H3 residues of Pyk2-FAT affected by spin-labeled peptide” value (Pyk2-FAT [9]) does the source give for “LD2MTSL: methane thiosulphonate (MTSL)-derivatized LD2 peptide (GSNLSELDRLLLELNAVC(MTSL)HNPPSGF)” here?
The value was “residues from H2/H3 disappeared or showed reduced intensity”.

Does GSNLSELDRLLLELNAVC(MTSL)HNPPSGF (peptide, UniProt P49024 139-163, looked up) [spin-labeled LD2 (Q156C) peptide] bind [10]?
Result: binds
